# From PubChem
# Hits are enriched below; roughly 0.64% of the tested compounds scored in any of these assays.
# PMI act – increases human mannose-6-phosphate isomerase activity; P34949; purified human PMI, coupled resazurin fluorescence, 20 min; hits give high values; 1 = vehicle control, 0 substrate-free wells; activation factor at 20 µM; hit rate 0.005% among 190,000; AID 1214;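 active = activation factor of 2 or more at 20 µM, relative to plate controls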
# TNAP act hi DEA – activators of human TNAP at high phosphate acceptor concentration | P05186 | purified TNAP, CDP-star luminescence, 1 M DEA, 30 min; hits give high values; 0 = EDTA background, 1 = DMSO-only activity | activation factor at 20 µM | 200,000 tested, under 10 active | AID 1136;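 active = activation factor at least 2 at 20 µM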
# Target sequence (P05186 whole entry, looked up): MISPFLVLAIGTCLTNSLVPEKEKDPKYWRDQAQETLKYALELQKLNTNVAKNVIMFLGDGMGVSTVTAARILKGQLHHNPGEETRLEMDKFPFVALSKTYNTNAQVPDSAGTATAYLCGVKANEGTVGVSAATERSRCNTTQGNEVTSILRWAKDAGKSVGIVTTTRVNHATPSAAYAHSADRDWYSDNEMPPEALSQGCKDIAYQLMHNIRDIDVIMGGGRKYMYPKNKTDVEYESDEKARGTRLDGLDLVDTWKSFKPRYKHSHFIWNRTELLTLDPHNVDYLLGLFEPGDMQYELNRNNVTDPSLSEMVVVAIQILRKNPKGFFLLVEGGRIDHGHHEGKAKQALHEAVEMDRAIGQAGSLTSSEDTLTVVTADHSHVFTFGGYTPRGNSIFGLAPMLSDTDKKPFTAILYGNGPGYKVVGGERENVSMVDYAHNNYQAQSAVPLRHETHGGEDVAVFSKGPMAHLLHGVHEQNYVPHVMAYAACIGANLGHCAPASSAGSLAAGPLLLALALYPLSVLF
#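 system = human TNAP | amount = enzyme diluted 1/800 final | reagent = 100 µM CDP-star substrate | signal = luminescent substrate turnover signal | dosing = one dose, 20 µM | benchmarks = EDTA negative control, DMSO positive control | measure = activation factor | timing = 30 min reaction, room temperature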
# PMI act satM6P – activators of human phosphomannose isomerase at near-saturating mannose 6-phosphate; P34949; coupled PMI enzyme assay, resazurin fluorescence, 20 min; hits give high values; 1 = untreated enzyme, 0 = substrate-free blank; activation factor at 20 µM; hit rate 0.34% among 190,000;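 active = activation factor of 2 or more at 20 µM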
#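 Test system: Human PMI in coupled enzyme assay | Input: 15 ng/mL PMI | Medium: HEPES-buffered pH 7.4 with magnesium and detergent | Compound: One concentration, 20 µM, in 1% DMSO | Incubation: Enzyme reaction with compound 20 min at room temperature | Detection: Diaphorase-driven resazurin-to-resorufin fluorescence, excitation 544, emission 590 nm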
# TNAP inh hi DEA – inhibitors of human TNAP at high phosphate acceptor concentration. inhibition, % at 20 µM. hit rate 0.03% among 200,000. P05186. purified TNAP, CDP-star luminescence, 1 M DEA;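 active = over 50% inhibition of tissue-nonspecific alkaline phosphatase at 20 µM in the single-dose screen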
# TNAP inh noacc – TNAP (human) inhibition, acceptor-free conditions | purified TNAP, CDP-star luminescence, 30 min | inhibition, % at 20 µM | P05186 | hit rate 0.26% among 200,000;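 active = tissue-nonspecific alkaline phosphatase inhibition above about 50% at 20 µM in the single-dose screen, limit read from the data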
# Hits are given with their value; . = inactive; / = no result given.
SMILES,PMI act,TNAP act hi DEA,PMI act satM6P,TNAP inh hi DEA,TNAP inh noacc
COC(=O)c1ccc(CSc2n[nH]c(-c3ccccc3)n2)o1,.,.,.,.,70
O=S1(=O)N=C(Nc2nncs2)c2ccccc21,.,.,.,.,61
N#CCCN/N=C(\Cc1nc2ccccc2[nH]1)c1ccccc1,.,.,.,.,.
CC(=O)Nc1cc(-c2ccc(Cl)cc2)[nH]n1,/,.,/,.,87.5
CCCCC(=O)Nc1sc2c(c1C(=O)OCC)CCC(C=O)=C2Cl,.,.,.,.,.
Cc1cc(=O)oc2n[nH]c(-c3ccccc3)c12,.,.,.,.,92.0
O=C(Oc1cccc(/C=N/Nc2nc(Nc3ccccc3)nc(N3CCOCC3)n2)c1)c1ccco1,.,.,.,.,.
N#CCCN/N=C(/Cc1nc2ccccc2[nH]1)c1ccc(Cl)cc1,.,.,.,.,.
O=C(NNC(=O)c1cc2cc(Br)ccc2oc1=O)c1ccc(O)cc1,.,.,.,.,82
COc1ccc(N=Nc2nc3cc(Br)c(Br)cc3n2C)c(OC)c1,.,.,2.1,.,.
COc1ccc(OC)c(S(=O)(=O)Nc2cccnc2)c1,.,.,.,75,86
CN(C)c1ccc(/C=C(/C(=O)c2ccc(Cl)cc2Cl)n2cncn2)cc1,.,.,.,55,.
Cc1cccc(/N=C/c2c(O)cc(C)oc2=O)n1,.,.,.,.,.
Cc1nn(-c2ccccc2Cl)c(Cl)c1/C=N/Nc1cccc(C(=O)O)c1,.,.,.,.,.
COc1cc(/C=N/N=C2/SCC(=O)N2c2ccc(O)cc2)ccc1O,.,.,.,.,.
O=[N+]([O-])c1cccnc1N1CCC(c2cc(-c3ccc(Cl)cc3)n[nH]2)CC1,.,.,.,.,50.2
CC(C)c1ccc(/C=N/Nc2ccc(C(=O)O)cc2)cc1,.,.,2.5,.,.
CC/C(=N/Nc1cccc(C)c1)c1cnnc(SC)n1,.,.,2.3,.,.
CCN1C(=O)C(CC(=O)Nc2ccc(F)cc2)N(Cc2ccc3c(c2)OCO3)C1=S (configuration not stated),.,.,.,.,.
O=C(O)c1ccc(/C=N/Nc2cccc(C(F)(F)F)c2)cc1,.,.,.,.,.
COc1ccc(Cl)cc1NC(=O)CN1CCC(n2nnc3cc(C)ccc32)CC1,.,2.7,.,.,.
Cc1ccc(/C=N/Nc2ccc(C(=O)O)cc2)o1,.,.,.,.,.
CNc1c(C(=O)O)ccc2c1C(=O)c1ccccc1C2=O,.,.,.,.,.
N#Cc1c(N)nc2c(c1-c1ccc3c(c1)OCO3)CCc1ccccc1-2,.,.,.,.,.
O=C(c1ccco1)N1CCN(Cc2cn[nH]c2-c2ccc(F)cc2F)CC1,.,.,.,.,78.4
SMILES,PMI act,TNAP act hi DEA,PMI act satM6P,TNAP inh hi DEA,TNAP inh noacc
Cc1cc(C)n2[nH]c(=O)c(N=Nc3ccc(S(N)(=O)=O)cc3)c2n1,.,.,.,.,91.2
O=C(O)C1CC=CCC1C(=O)NNc1ccccc1 (configuration not stated),.,.,2.7,.,.
COc1ccc(-c2cc(-c3cc(C)ccc3O)[nH]n2)cc1,.,.,.,.,.
COc1ccc(C(=O)N/N=C/c2cc3ccccc3[nH]c2=S)cc1,.,.,2,.,.
COc1ccc(-c2[nH]ncc2CN2CCC(C(=O)N3CCOCC3)CC2)c(F)c1,.,.,.,.,67.8
O=C(CN1CCN(CC(=O)c2ccc(F)cc2)CC1)Nc1ccccc1Cl,.,.,2.2,.,.
CC(C)(O)C#Cc1ccc(CN2CCCC(CO)(Cc3cccc(Cl)c3)C2)cc1 (configuration not stated),/,.,/,.,.
Cc1ccc(C)c2[nH]c(=O)c(CN(CCN3CCCC3)C(=O)Nc3cccc(Cl)c3)cc12,.,.,.,.,.
CCCn1c(NC(=O)c2ccc(Cl)c(S(=O)(=O)N3CCCC3)c2)nc2ccccc21,.,.,.,.,.
O=c1c2c3c(sc2n2cnnc2n1Cc1ccccc1)CN(Cc1ccccc1)CC3,.,.,2,.,.
O=C(CSc1ncccc1C(=O)O)c1ccc2ccccc2c1,.,.,.,.,.
COc1ccc(-c2[nH]nc3oc(=O)cc(C)c23)cc1,.,.,.,.,90.0
CN(C)c1ccc(/C=C/c2ccc3ccccc3[n+]2C)cc1,.,.,.,56.8,56.9
CCN1C/C(=C/c2ccc(OC)c(O)c2)C(=O)/C(=C/c2ccc(OC)c(O)c2)C1,.,.,.,.,55.9
CCSc1cc(C2C(C#N)=C(N)OC(C)=C2C(=O)OC)c(C)o1 (configuration not stated),.,.,2,.,.
CCN(CC)c1ccc(N=Nc2nn(C)c(C)c2[N+](=O)[O-])cc1,.,.,.,56,.
CC(C(=O)Nc1ccc(S(=O)(=O)N2CCCCC2)cc1)N1CCN(c2ccccn2)CC1 (configuration not stated),.,.,.,.,.
Cc1cc(C)c2c(-n3cccc3)n[nH]c2n1,.,.,.,.,68
Cc1ccc(Cl)cc1N1CCN(C(=O)Cc2ccc(-n3c(=O)[nH]c4ccsc4c3=O)cc2)CC1,.,.,.,.,.
Cn1c(=O)[nH]c(Nc2ccccc2)c([N+](=O)[O-])c1=O,.,.,.,.,.
O=C1Nc2ccccc2N(O)N1c1cc(-c2ccc(Cl)cc2)[nH]n1,.,.,.,.,63
Cc1ccc(CO/N=C/c2c(O)cc(C)oc2=O)cc1,.,.,.,.,.
Cc1cccc(CCNC(=O)c2nnc(Cc3ccc(Cl)cc3)o2)c1,.,.,.,.,.
COc1cc(C(=O)Nc2ccc(C#N)cc2)c([N+](=O)[O-])cc1OC,.,.,.,.,.
Cc1csc(NC(=O)c2cncc(Br)c2)n1,.,.,.,.,.
SMILES,PMI act,TNAP act hi DEA,PMI act satM6P,TNAP inh hi DEA,TNAP inh noacc
Nc1ccccc1SCc1cn2ccccc2n1,.,.,.,.,.
O=C(CSc1n[nH]c(-c2ccccc2)n1)c1ccccc1,.,.,.,.,56
NC(=S)c1cc2cc(Br)ccc2oc1=O,.,.,.,.,.
COc1cc(C(=O)Nc2ccc3c(c2)Cc2cc(NC(=O)c4cc(OC)c(OC)c(OC)c4)ccc2-3)cc(OC)c1OC,.,.,.,.,.
CC1CCCC2(C1)NC(=S)c1c(sc3c1CCCC3)N2 (configuration not stated),.,.,.,.,.
O=C(O)c1ccc(N/N=C/c2ccc(-c3ccccc3)cc2)cc1,.,.,2.4,.,.
O=[N+]([O-])c1cccc(N/N=C/c2cc([N+](=O)[O-])ccc2O)c1,.,.,.,.,.
NC(=O)c1ccc(-n2nnnc2SCC(=O)c2ccc(O)c(O)c2)cc1,.,.,.,.,82
